Here are results for five compounds from ChEMBL document CHEMBL3120161, “Antimycobacterial activity of nitrogen heterocycles derivatives: bipyridine derivatives. Part III” (Eur J Med Chem, 2014).

Structures are written as SMILES. In brackets after ≈: the same amount, converted by molar mass. Bounds are passed on as bounds.

Assay [1] has as its system Mycobacterium tuberculosis. Kind of assay: Antimycobacterial activity against Mycobacterium tuberculosis H37Rv ATCC 27294 after 7 days by broth microdilution assay. It is filed as functional. Conditions: H37Rv ATCC 27294, 168 h. An outline of the steps:
(§1)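 Cycle 1 HTS MABA: M. tuberculosis H37Rv ATCC 27294 in 7H12 broth, 384-well, final 1% DMSO. Ten twofold dilutions, typically 100 to 0.195 µg/mL. Amikacin controls at 0.17 and 3.20 µM; the high level serves as background for percent inhibition. 7 days at 37 °C, ~95% humidity. Fluorescence read at 535 nm excitation / 590 nm emission.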
(In general: In broth dilution the organism is exposed to a series of concentrations in liquid medium.)

For assay [2], the system named is Mycobacterium tuberculosis. The assay can be described thus: Antimycobacterial activity against Mycobacterium tuberculosis H37Rv ATCC 27294 after 7 days by microplate Alamar blue assay. Type of assay: functional, organism-based. Conditions: H37Rv ATCC 27294, 168 h. In outline: as §1
Assay [3] has as its system Mycobacterium tuberculosis. Kind of assay: Antimycobacterial activity against Mycobacterium tuberculosis H37Rv ATCC 27294 at 25 ug/ml after 7 days by microplate Alamar blue assay relative to control. The following applies: H37Rv ATCC 27294, 168 h. It is filed as functional. An outline of the steps:
as §1
For orientation: The colour change of resazurin is a common sign of viable cells or microbes.

Assay [4] has as its system Mycobacterium tuberculosis. Kind of assay: Antimycobacterial activity against Mycobacterium tuberculosis H37Rv ATCC 27294 at 50 ug/ml after 7 days by microplate Alamar blue assay relative to control. Type of assay: functional. Conditions: H37Rv ATCC 27294, 168 h. An outline of the steps:
as §1

The test system of assay [5] is Mycobacterium tuberculosis. The assay can be described thus: Antimycobacterial activity against Mycobacterium tuberculosis H37Rv ATCC 27294 at 100 ug/ml after 7 days by microplate Alamar blue assay relative to control. Conditions: H37Rv ATCC 27294, 168 h. It is filed as functional. An outline of the steps: as §1
The subject of assay [6] is Mycobacterium tuberculosis. The assay can be described thus: Antimycobacterial activity against Mycobacterium tuberculosis H37Rv ATCC 27294 at 1.56 ug/ml after 7 days by microplate Alamar blue assay relative to control. It is filed as functional. Conditions: H37Rv ATCC 27294, 168 h. In outline:
as §1

For assay [7], the system named is Mycobacterium tuberculosis. Kind of assay: Antimycobacterial activity against Mycobacterium tuberculosis H37Rv ATCC 27294 at 12.5 ug/ml after 7 days by microplate Alamar blue assay relative to control. Type of assay: functional. Conditions: H37Rv ATCC 27294, 168 h. In outline: as §1
Assay [8] has as its system Mycobacterium tuberculosis. Kind of assay: Antimycobacterial activity against Mycobacterium tuberculosis H37Rv ATCC 27294 at 6.5 ug/ml after 7 days by microplate Alamar blue assay relative to control. It is filed as functional. The following applies: H37Rv ATCC 27294, 168 h. An outline of the steps: as §1
The test system of assay [9] is Mycobacterium tuberculosis. The assay can be described thus: Antimycobacterial activity against Mycobacterium tuberculosis H37Rv ATCC 27294 at 3.13 ug/ml after 7 days by microplate Alamar blue assay relative to control. It is filed as functional. Conditions: H37Rv ATCC 27294, 168 h. An outline of the steps: as §1
The test system of assay [10] is Mycobacterium tuberculosis. The assay can be described thus: Antimycobacterial activity against Mycobacterium tuberculosis H37Rv ATCC 27294 at 0.08 ug/ml after 7 days by microplate Alamar blue assay relative to control. It is filed as functional. The following applies: H37Rv ATCC 27294, 168 h.
Assay [11] concerns Mycobacterium tuberculosis. The assay can be described thus: Antimycobacterial activity against Mycobacterium tuberculosis H37Rv ATCC 27294 at 0.16 to 0.31 ug/ml after 7 days by microplate Alamar blue assay relative to control. Type of assay: functional. An outline of the steps:
as §1

The test system of assay [12] is Mycobacterium tuberculosis. Kind of assay: Antimycobacterial activity against Mycobacterium tuberculosis H37Rv ATCC 27294 at 0.63 ug/ml after 7 days by microplate Alamar blue assay relative to control. It is filed as functional. Conditions: H37Rv ATCC 27294, 168 h. In outline:
as §1

For assay [13], the system named is Mycobacterium tuberculosis. The assay can be described thus: Antimycobacterial activity against Mycobacterium tuberculosis H37Rv ATCC 27294 at 1.25 to 5 ug/ml after 7 days by microplate Alamar blue assay relative to control. Type of assay: functional. In outline:
as §1

Regarding `CCc1nc(N)nc(N)c1-c1ccc(Cl)cc1` [PYRIMETHAMINE], in assay [1], the MIC90 (usually the lowest concentration that inhibits either 90% of growth or 90% of the strains tested, depending on the study) is 100 µM (≈ 24.9 µg/mL). For the same compound, in [2], 37.4 µg/mL (≈ 150 µM) corresponded to half-maximal inhibition (IC50) and it took 75 µg/mL (≈ 301 µM) to reach the 90% level (IC90). Further, in assay [3], the inhibition (commonly the drop in the measured response relative to a control, in per cent) at 25 µg/mL was found to be 26.7%. Further, in assay [4], the inhibition at 50 µg/mL was determined as 69.7%. Also, the inhibition at 100 µg/mL in [5] amounted to 95.6%.

`CCOC(=O)c1cc(C(=O)c2ccccc2)n2ccc(-c3ccn4c(C(=O)c5ccc(OC)cc5)cc(C(=O)OC)c4c3)cc12`: the MIC90 in assay [1] is greater than 100 µM. Also, in assay [2], the IC50 (commonly the concentration at which inhibition is half-maximal) was greater than 100 µg/mL and the IC90 (as a rule, the concentration needed for an effect of 90%) is greater than 100 µg/mL. Moreover, in assay [6], the inhibition at 1.56 µg/mL is -2%. The inhibition at 12.5 µg/mL in assay [7] came to 0.8%. For the same compound, the inhibition at 50 µg/mL in assay [4] stood at 5.3%. Moreover, the inhibition at 100 µg/mL in assay [5] is -4.5%.

In the case of `CCOC(=O)c1cc(C(=O)c2ccccc2)n2ccc(-c3ccncc3)cc12`, in [1], the MIC90 is greater than 100 µM. For the same compound, in [2], the IC50 is greater than 100 µg/mL and the IC90 was greater than 100 µg/mL. Further, in assay [6], the inhibition at 1.56 µg/mL came out at 3%. For the same compound, in assay [8], the inhibition at 6.5 µg/mL turned out to be 0.2%. Further, the inhibition at 100 µg/mL in [5] is -8.6%. The inhibition at 3.13 µg/mL in [9] came out at 3.9%.

`CCOC(=O)c1cc(C(N)=O)n2ccc(-c3ccncc3)cc12` gave an MIC90 in [1] greater than 100 µM. Moreover, in assay [2], the IC50 was greater than 100 µg/mL and the IC90 was greater than 100 µg/mL. For the same compound, the inhibition at 1.56 µg/mL in assay [6] was found to be 2.8%. In addition, the inhibition at 12.5 µg/mL in [7] was 4%. Further, in [4], the inhibition at 50 µg/mL amounted to 2%. Further, the inhibition at 100 µg/mL in [5] was -17%.

For the compound `NCC[C@H](O)C(=O)N[C@@H]1C[C@H](N)[C@@H](O[C@H]2O[C@H](CN)[C@@H](O)[C@H](O)[C@H]2O)[C@H](O)[C@H]1O[C@H]1O[C@H](CO)[C@@H](O)[C@H](N)[C@H]1O` [AMIKACIN], the MIC90 in [1] worked out at 0.16 µM (≈ 0.0937 µg/mL). In assay [2], this compound displayed an IC50 of 0.07 µg/mL (≈ 0.12 µM) and an IC90 of 0.08 µg/mL (≈ 0.137 µM). Further, the inhibition at 0.08 µg/mL in assay [10] turned out to be 79.8%. For the same compound, the “inhibition (INH)” value in assay [11] is on record as 96%. The inhibition at 0.63 µg/mL in assay [12] turned out to be 97.3%. In addition, the “inhibition (INH)” value in assay [13] amounted to 98%.
